Laboratory results: publication PMC9037807 (RSC Advances, 2021)

Tests used:
ovine COX-1 = target: T1, ovine COX-1 (Ovis aries, UniProt P05979); assay: In vitro cyclooxygenase; assay type: biochemical
T1 sequence (P05979 25-600): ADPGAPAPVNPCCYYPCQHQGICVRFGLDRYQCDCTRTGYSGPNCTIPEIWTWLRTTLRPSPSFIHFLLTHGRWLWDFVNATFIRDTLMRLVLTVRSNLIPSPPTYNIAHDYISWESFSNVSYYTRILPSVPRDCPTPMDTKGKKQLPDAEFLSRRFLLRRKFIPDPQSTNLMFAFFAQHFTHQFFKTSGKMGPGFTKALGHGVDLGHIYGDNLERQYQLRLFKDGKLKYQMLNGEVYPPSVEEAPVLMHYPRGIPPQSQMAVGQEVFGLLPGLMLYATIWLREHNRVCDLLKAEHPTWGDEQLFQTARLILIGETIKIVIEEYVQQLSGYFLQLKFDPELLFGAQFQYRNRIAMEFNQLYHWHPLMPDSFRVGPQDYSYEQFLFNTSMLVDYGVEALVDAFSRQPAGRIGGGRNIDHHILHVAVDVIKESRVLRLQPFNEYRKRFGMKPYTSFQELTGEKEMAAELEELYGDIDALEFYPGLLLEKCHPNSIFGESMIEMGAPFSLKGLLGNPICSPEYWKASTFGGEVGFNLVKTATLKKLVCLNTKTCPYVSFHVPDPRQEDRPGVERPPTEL

[1] = tested on: carrageenan-induced rat paw edema; assay: Carrageenan-induced rat paw edema model; assay type: in vivo; settings: 10 mg kg−1 po, n = 4; for Edema inhibition %, 1 h / Edema thickness ± SEM, 1 h: 1 h after carrageenan injection; for Edema inhibition %, 3 h / Edema thickness ± SEM, 3 h: 3 h after carrageenan injection; for Edema inhibition %, 6 h / Edema thickness ± SEM, 6 h: 6 h after carrageenan injection
Summary of the method: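 Rats were dosed orally with test compound (10 mg kg−1) in 5% aqueous DMSO (v/v). […] Thirty minutes after dosing, 0.02 ml of 1% carrageenan was injected sub-plantar. Paw thickness was measured 1, 3 and 6 h after injection, and edema inhibition % was calculated from paw thickness.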

ovine COX-2 = target: T2, ovine COX-2 (Ovis aries, UniProt P79208); assay: In vitro cyclooxygenase; assay type: biochemical; settings: for Selectivity index (SI): COX-1 IC50/COX-2 IC50
T2 sequence (P79208 17-603): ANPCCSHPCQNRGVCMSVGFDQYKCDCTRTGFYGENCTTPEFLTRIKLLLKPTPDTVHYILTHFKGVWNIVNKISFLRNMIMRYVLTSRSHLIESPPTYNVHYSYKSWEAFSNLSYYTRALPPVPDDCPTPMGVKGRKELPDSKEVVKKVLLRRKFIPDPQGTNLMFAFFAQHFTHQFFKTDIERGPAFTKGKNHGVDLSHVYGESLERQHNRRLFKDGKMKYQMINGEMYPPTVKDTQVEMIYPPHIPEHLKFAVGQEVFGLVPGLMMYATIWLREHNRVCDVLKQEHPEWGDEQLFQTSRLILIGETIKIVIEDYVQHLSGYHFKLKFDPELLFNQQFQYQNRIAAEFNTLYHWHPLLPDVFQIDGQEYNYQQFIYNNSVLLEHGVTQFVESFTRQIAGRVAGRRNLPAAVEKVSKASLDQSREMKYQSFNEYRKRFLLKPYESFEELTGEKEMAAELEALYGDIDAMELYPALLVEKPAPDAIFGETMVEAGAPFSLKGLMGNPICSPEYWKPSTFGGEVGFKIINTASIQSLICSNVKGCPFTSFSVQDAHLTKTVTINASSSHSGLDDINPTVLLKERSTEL

rat stomach = assay: Ulcerogenic liability; assay type: in vivo; settings: rats sacrificed 4 h after drug administration
rat's stomach = assay: Histo-pathological study of glandular and non-glandular stomach; assay type: in vivo; settings: text description

Row | Structure (SMILES) | IC50 (ovine COX-1) [µM] | IC50 (ovine COX-2) [µM] | Selectivity index (SI) (ovine COX-2) | Severity of histopathological lesions of the stomach (in words) (rat's stomach) | Edema inhibition %, 1 h [1] [%] | Edema thickness ± SEM, 1 h [1] [mm] | Edema inhibition %, 3 h [1] [%] | Edema thickness ± SEM, 3 h [1] [mm] | Edema inhibition %, 6 h [1] [%] | Edema thickness ± SEM, 6 h [1] [mm] | Ulcer index, mean (rat stomach) [mm]
1 | C/C(=N\NC(=O)Cn1c(-c2ccc(S(C)(=O)=O)cc2)nc2cc(C)ccc21)c1ccc(Cl)cc1 [12f, (E)-N′-(1-(4-Chlorophenyl)ethylidene)-2-(5-methyl-2-(4-(methylsulfonyl)phenyl)-1H-benzo[d]imidazol-1-yl) acetohydrazide] | 10.9 | 0.19 | 57 |  | 60 | 1.038 ± 0.014 | 64 | 0.801 ± 0.013 | 70 | 0.563 ± 0.012 | 
2 | Cc1ccc2c(c1)nc(-c1ccc(S(C)(=O)=O)cc1)n2CC(=O)N/N=C/c1ccc(F)cc1 [11l, (E)-N′-(4-Fluorobenzylidene)-2-(5-methyl-2-(4-(methylsulfonyl)phenyl)-1H-benzo[d]imidazol-1-yl) acetohydrazide] | 7.96 | 0.34 | 23 |  | 47 | 1.378 ± 0.009 | 51 | 1.102 ± 0.086 | 55 | 0.860 ± 0.010 | 
3 | C/C(=N\NC(=O)Cn1c(-c2ccc(S(C)(=O)=O)cc2)nc2ccccc21)c1ccc(Cl)cc1 [12b, (E)-N′-(1-(4-Chlorophenyl)ethylidene)-2-(2-(4-(methylsulfonyl)phenyl)-1H-benzo[d]imidazol-1-yl) acetohydrazide] | 12.5 | 0.1 | 125 |  | 80 | 0.522 ± 0.009 | 89 | 0.240 ± 0.014 | 95 | 0.104 ± 0.005 | 
4 | COc1ccc2c(c1)c(CC(=O)O)c(C)n2C(=O)c1ccc(Cl)cc1 [Indomethacin, indomethacin, reference compound] |  |  |  | severe lesions |  |  | 96 | 0.083 ± 0.005 | 97 | 0.051 ± 0.004 | 13
5 | CS(=O)(=O)c1ccc(-c2nc3ccccc3n2CC(=O)N/N=C/c2ccccc2)cc1 [11a, (E)-N′-Benzylidene-2-(2-(4-(methylsulfonyl)phenyl)-1H-benzo[d]imidazol-1-yl) acetohydrazide] | 9.87 | 0.19 | 52 |  | 60 | 1.048 ± 0.027 | 64 | 0.812 ± 0.037 | 69 | 0.578 ± 0.049 | 
6 | Cc1ccc(-c2cc(C(F)(F)F)nn2-c2ccc(S(N)(=O)=O)cc2)cc1 [Celecoxib, celecoxib, reference compound] |  |  |  | mild lesions | 74 | 0.690 ± 0.017 | 94 | 0.142 ± 0.009 | 96 | 0.070 ± 0.005 | 3.5
7 | CS(=O)(=O)c1ccc(-c2nc3ccccc3n2CC(=O)N/N=C/c2ccc(F)cc2)cc1 [11d, (E)-N′-(4-Fluorobenzylidene)-2-(2-(4-(methylsulfonyl)phenyl)-1H-benzo[d]imidazol-1-yl) acetohydrazide] | 10.2 | 0.12 | 85 |  |  |  | 81 | 0.427 ± 0.017 | 90 | 0.183 ± 0.014 | 
8 | C/C(=N\NC(=O)Cn1c(-c2ccc(S(C)(=O)=O)cc2)nc2ccccc21)c1ccccc1 [12a, (E)-2-(2-(4-(Methylsulfonyl)phenyl)-1H-benzo[d]imidazol-1-yl)-N′-(1-phenylethylidene) acetohydrazide] | 8.97 | 0.28 | 32 |  | 50 | 1.308 ± 0.101 | 54 | 1.017 ± 0.024 | 60 | 0.766 ± 0.006 | 

Continued, in another order:

Row | IC50 (ovine COX-1) [µM] | IC50 (ovine COX-2) [µM] | Selectivity index (SI) (ovine COX-2) | Severity of histopathological lesions of the stomach (in words) (rat's stomach) | Structure (SMILES) | Edema inhibition %, 1 h [1] [%] | Edema thickness ± SEM, 1 h [1] [mm] | Edema inhibition %, 3 h [1] [%] | Edema thickness ± SEM, 3 h [1] [mm] | Edema inhibition %, 6 h [1] [%] | Edema thickness ± SEM, 6 h [1] [mm] | Ulcer index, mean (rat stomach) [mm]
9 | 8.74 | 0.13 | 67 |  | COc1ccc(/C=N/NC(=O)Cn2c(-c3ccc(S(C)(=O)=O)cc3)nc3cc(Cl)ccc32)cc1 [11g, (E)-N′-(4-Methoxybenzylidene)-2-(5-chloro-2-(4-(methylsulfonyl)phenyl)-1H-benzo[d]imidazol-1-yl) acetohydrazide] | 61 | 1.017 ± 0.007 | 65 | 0.785 ± 0.018 | 78 | 0.410 ± 0.018 | 
10 | 11.3 | 0.11 | 103 |  | COc1ccc(/C=N/NC(=O)Cn2c(-c3ccc(S(C)(=O)=O)cc3)nc3ccccc32)cc1 [11c, (E)-N′-(4-Methoxybenzylidene)-2-(2-(4-(methylsulfonyl)phenyl)-1H-benzo[d]imidazol-1-yl) acetohydrazide] | 81 | 0.487 ± 0.019 | 92 | 0.181 ± 0.013 | 93 | 0.130 ± 0.010 | 
11 | 10.2 | 0.13 | 79 |  | CS(=O)(=O)c1ccc(-c2nc3cc(Cl)ccc3n2CC(=O)N/N=C/c2ccc(Cl)cc2)cc1 [11f, (E)-N′-(4-Chlorobenzylidene)-2-(5-chloro-2-(4-(methylsulfonyl)phenyl)-1H-benzo[d]imidazol-1-yl) acetohydrazide] | 78 | 0.577 ± 0.020 | 80 | 0.449 ± 0.008 | 90 | 0.191 ± 0.011 | 
12 | 7.98 | 0.22 | 36 |  | CS(=O)(=O)c1ccc(-c2nc3cc(Cl)ccc3n2CC(=O)N/N=C/c2ccc(F)cc2)cc1 [11h, (E)-N′-(4-Fluorobenzylidene)-2-(5-chloro-2-(4-(methylsulfonyl)phenyl)-1H-benzo[d]imidazol-1-yl) acetohydrazide] | 50 | 1.30 ± 0.079 | 52 | 1.063 ± 0.020 | 60 | 0.754 ± 0.026 | 
13 | 11.2 | 0.11 | 102 |  | Cc1ccc2c(c1)nc(-c1ccc(S(C)(=O)=O)cc1)n2CC(=O)N/N=C/c1ccc(Cl)cc1 [11j, (E)-N′-(4-Chlorobenzylidene)-2-(5-methyl-2-(4-(methylsulfonyl)phenyl)-1H-benzo[d]imidazol-1-yl) acetohydrazide] | 81 | 0.505 ± 0.022 | 91 | 0.194 ± 0.018 | 93 | 0.129 ± 0.008 | 
